Measured values: ChEMBL document CHEMBL2021915, “Synthesis, characterization and biological activity of hydroxyl-bisphosphonic analogs of bile acids” (Eur J Med Chem, 2012)
The source made the active and inactive calls. No cut-off for these calls is given here.

Experiments:
[1] = system: Hydroxyapatite; experiment: Binding affinity to hydroxyapatite assessed as unadsorbed compound level at 20 mg after 3 hrs using 2.5 mg/ml of hydroxyapatite by NMR analysis relative to control
Summary of the method: (§1)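 Bisphosphonate salt dissolved in bidistilled water, pH adjusted to 7.4, and magnetically stirred at 25 °C for the hydroxyapatite adsorption test.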

[2] = system: Hydroxyapatite; experiment: Binding affinity to hydroxyapatite assessed as unadsorbed compound level at 20 mg after 72 hrs using 7.5 mg/ml of hydroxyapatite by NMR analysis relative to control; summary of the method: as §1
[3] = Distribution coefficient, log D of the compound at pH 7.4; type: physicochemical; conditions: octanol/water
Summary of the method: (§2)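 Log D values were obtained by calculation, not by experimental partitioning.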

[4] = system: Hydroxyapatite; experiment: Binding affinity to hydroxyapatite assessed as unadsorbed compound level at 20 mg after 96 hrs using 10 mg/ml of hydroxyapatite by NMR analysis relative to control; summary of the method: as §1
[5] = system: Hydroxyapatite; experiment: Binding affinity to hydroxyapatite assessed as unadsorbed compound level at 20 mg after 24 hrs using 2.5 mg/ml of hydroxyapatite by NMR analysis relative to control; summary of the method: as §1
[6] = system: Hydroxyapatite; experiment: Binding affinity to hydroxyapatite assessed as unadsorbed compound level at 20 mg after 48 hrs using 5 mg/ml of hydroxyapatite by NMR analysis relative to control; summary of the method: as §1
[7] = Distribution coefficient, log D of the compound at pH 1.5; type: physicochemical; conditions: octanol/water; summary of the method: as §2
[8] = system: Osteoclast; experiment: Induction of apoptosis in human multinucleated osteoclasts obtained from PBMC assessed as formation of apoptotic nuclear bodies at 10^-5 M after 7 days by Hoechst 33258 staining; type: functional, cell-based
Summary of the method: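 PBMC-derived osteoclasts (7 days in SH-SY5Y-conditioned differentiation medium) then exposed to compound (10^-5, 10^-7, 10^-9 M) for a further 7 days. Fixed, stained with phalloidin-TRITC (F-actin rings) and Hoechst 33258; multinucleated cells with apoptotic nuclear bodies counted over whole well at 40×, as % of multinucleated TRACP-positive cells. 4 cultures, two donors.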

[9] = system: Hydroxyapatite; experiment: Binding affinity to hydroxyapatite assessed as unadsorbed compound level at 40 mg after 48 hrs using 5 mg/ml of hydroxyapatite by NMR analysis relative to control
Summary of the method: (§3)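 Compound (about 40 mg) dissolved in 10 mL bidistilled water, pH adjusted to 7.4, stirred at 25 °C in a capped vial with hydroxyapatite; remaining unadsorbed compound in solution followed over time by NMR signal relative to starting signal.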

[10] = system: Hydroxyapatite; experiment: Binding affinity to hydroxyapatite assessed as unadsorbed compound level at 40 mg after 24 hrs using 2.5 mg/ml of hydroxyapatite by NMR analysis relative to control; summary of the method: as §3
[11] = system: Hydroxyapatite; experiment: Binding affinity to hydroxyapatite assessed as unadsorbed compound level at 40 mg after 3 hrs using 2.5 mg/ml of hydroxyapatite by NMR analysis relative to control; summary of the method: as §3
[12] = system: Hydroxyapatite; experiment: Binding affinity to hydroxyapatite assessed as unadsorbed compound level at 40 mg after 72 hrs using 7.5 mg/ml of hydroxyapatite by NMR analysis relative to control; summary of the method: as §3
[13] = system: Hydroxyapatite; experiment: Binding affinity to hydroxyapatite assessed as unadsorbed compound level at 40 mg after 96 hrs using 10 mg/ml of hydroxyapatite by NMR analysis relative to control; summary of the method: as §3
[14] = system: PBMC; experiment: Inhibition of osteoclastogenesis in human osteoclasts obtained from PBMC assessed as formation of TRAPC positive multinucleated cells at 10^-5 to 10^-9 M after 7 days; type: functional, cell-based
Summary of the method: (§4)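 Human PBMC from buffy coats (Ficoll), adherent monocytes at 3 × 10^6 cells/cm2 differentiated in DMEM/10% FBS with 25% SH-SY5Y conditioned supernatant, compound (10^-5, 10^-7, 10^-9 M) added with differentiation medium for 7 days. TRACP-positive multinucleated cells counted after fixation and TRACP staining; untreated differentiated cultures = 100%. Duplicates; 4 cultures from two donors.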

[15] = system: L929; experiment: Cytotoxicity against mouse L929 cells assessed as cell viability after 72 hrs by neutral-red uptake assay; type: cell-based; conditions: l929, 72 h
Summary of the method: (§5)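 L929 mouse fibroblasts in MEM/10% FCS, 0.8 × 10^3 cells/well, adhered 24 h, then exposed to serial dilutions (10^-4 to 10^-10 M; 10^-2 M PBS pH 7.4 stocks) for 72 h. Neutral red 2 h at 37 °C, extracted with ethanol/acetic acid, OD 540 nm, blank-subtracted; ratio to medium-only control. Triplicate wells, 9 experiments.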

[16] = system: L929; experiment: Cytotoxicity against mouse L929 cells assessed as cell viability at 10^-4 to 10^-5 M after 72 hrs by neutral-red uptake assay relative to neridronate; type: cell-based; conditions: l929, 72 h; summary of the method: as §5
[17] = Solubility of the compound in L929 cell culture medium; type: physicochemical
[18] = system: PBMC; experiment: Inhibition of osteoclastogenesis in human osteoclasts obtained from PBMC assessed as formation of TRAPC positive multinucleated cells at 10^-5 M after 7 days; type: functional, cell-based; summary of the method: as §4

For `O=P(O)(O)C(Cl)(Cl)P(=O)(O)O` [CLODRONIC ACID], the Activity [1] was 100%, the Activity [2] was 96% and the logD [3] was -5.04. It also gave an Activity [4] of 93%, an Activity [5] of 100% and an Activity [6] of 100%. It also gave a logD [7] of -1.32.
With `C[C@H](CCC(O)(P(=O)(O)O)P(=O)(O)O)[C@H]1CC[C@H]2[C@@H]3[C@H](O)C[C@@H]4C[C@H](O)CC[C@]4(C)[C@H]3CC[C@]12C` [listing 1 of 2 here] the logD ([3]; read-out: logD) was -3.34 and the logD [7] was 0.44.
With `C[C@H](CCC(O)(P(=O)(O)O)P(=O)(O)O)[C@H]1CC[C@H]2[C@@H]3[C@H](O)C[C@@H]4C[C@H](O)CC[C@]4(C)[C@H]3CC[C@]12C` [listing 2 of 2 here] the Activity [8] was “Active”, the Activity [9] was 32% and the Activity [10] was 64%. The Activity [11] was 91%, the Activity [12] was 12% and the Activity [13] was 3%. For the same compound, the inhibition [14] was “Active”.
With `C[C@H](CCC(O)(P(=O)([O-])O)P(=O)([O-])O)[C@H]1CC[C@H]2[C@@H]3[C@H](O)C[C@@H]4C[C@H](O)CC[C@]4(C)[C@H]3CC[C@]12C.[Na+].[Na+]` the Activity [15] was “Dose-dependent effect” and the Activity [16] was “Non-toxic”.
`C[C@H](CCC(O)(P(=O)(O)O)P(=O)(O)O)[C@H]1CC[C@H]2[C@@H]3[C@@H](O)C[C@@H]4C[C@H](O)CC[C@]4(C)[C@H]3CC[C@]12C` gave a logD ([3]; read-out: logD) of -3.34 and a logD [7] of 0.44.
In the case of `C[C@H](CCC(O)(P(=O)([O-])O)P(=O)([O-])O)[C@H]1CC[C@H]2[C@@H]3[C@@H](O)C[C@@H]4C[C@H](O)CC[C@]4(C)[C@H]3CC[C@]12C.[Na+].[Na+]`, the solubility [17] is reported as “Insoluble”.
In the case of `NCCCCCC(O)(P(=O)(O)O)P(=O)(O)O` [NERIDRONIC ACID], the Activity [15] is reported as “Dose-dependent effect”, the Activity [1] is reported as 98% and the Activity [2] is reported as 82%. The Activity [8] was “Active”, the Activity [4] was 67% and the Activity [5] was 96%. The inhibition [14] was “Active” and the Activity [6] was 85%.
In the case of `C[C@H](CCC(=O)O)[C@H]1CC[C@H]2[C@@H]3[C@H](O)C[C@@H]4C[C@H](O)CC[C@]4(C)[C@H]3CC[C@]12C`, the Activity [8] is reported as “Active” and the inhibition [18] is reported as “Active”.
In the case of `C[C@H](CCC(O)(P(=O)([O-])O)P(=O)([O-])O)[C@H]1CC[C@H]2[C@@H]3[C@H](O)C[C@@H]4C[C@H](O)CC[C@]4(C)[C@H]3C[C@H](O)[C@]12C.[Na+].[Na+]`, the solubility [17] is reported as “Insoluble”.
With `C[C@H](CCC(O)(P(=O)(O)O)P(=O)(O)O)[C@H]1CC[C@H]2[C@@H]3[C@H](O)C[C@@H]4C[C@H](O)CC[C@]4(C)[C@H]3C[C@H](O)[C@]12C` the logD [3] was -4.53 and the logD [7] was -0.76.
